These molecules were tested on HCT-116 (assay: Cytotoxicity against human HCT116 cells assessed as growth inhibition after 72 hrs by MTT assay). Conditions: HCT-116, 72 h.
Assay type: functional, cell-based
Method in brief: (§1)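 Cells exposed to compound for 72 h, then MTT added. Formazan crystals dissolved in DMSO and absorbance read at 570 nm. Run in triplicate in three independent experiments. IC₅₀ (50% cell growth inhibition) derived by dose-effect analysis.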

SMILES | IC50
Nc1ncnc(N2CCN(C(=O)C(N)Cc3ccccc3)CC2)c1Br (racemic) | 6.19 µM
NCC1(c2ccc(Cl)c(Cl)c2)CCN(c2cc(N)ncn2)CC1 | 19.8 µM
Nc1ncnc(N2CCN(C(=O)C(N)Cc3ccc(Cl)cc3)CC2)c1Br (racemic) | 5.15 µM
CNc1cc(N2CCC(CN)(c3ccc(Cl)c(Cl)c3)CC2)ncn1 | 16.7 µM
Nc1ncnc(N2CCN(C(=O)[C@@H](N)Cc3ccccc3)CC2)c1Cl | 28.7 µM
Nc1ncnc(N2CCN(C(=O)C(N)Cc3ccc(Cl)cc3)CC2)c1Cl (racemic) | 4.36 µM

Each molecule was assayed on OVCAR-8 (assay: Cytotoxicity against human OVCAR8 cells assessed as growth inhibition after 72 hrs by MTT assay). Conditions: OVCAR-8, 72 h.
Assay type: functional, cell-based
Method in brief: as §1

SMILES | IC50
Nc1ncnc(N2CCN(C(=O)C(N)Cc3ccc(Cl)cc3)CC2)c1Br (racemic) | 22.7 µM
Nc1ncnc(N2CCN(C(=O)C(N)Cc3ccc(Cl)cc3)CC2)c1Cl (racemic) | 26.1 µM

These molecules were tested against RAC-alpha serine/threonine-protein kinase (Homo sapiens, UniProt P31749) (assay: Inhibition of AKT1 (unknown origin) using ATP/eNOS as substrate incubated for 5 mins prior to substrate addition measured after 30 mins by fluorescence polarization assay). Conditions: not given.
Chain of RAC-alpha serine/threonine-protein kinase (P31749 whole entry): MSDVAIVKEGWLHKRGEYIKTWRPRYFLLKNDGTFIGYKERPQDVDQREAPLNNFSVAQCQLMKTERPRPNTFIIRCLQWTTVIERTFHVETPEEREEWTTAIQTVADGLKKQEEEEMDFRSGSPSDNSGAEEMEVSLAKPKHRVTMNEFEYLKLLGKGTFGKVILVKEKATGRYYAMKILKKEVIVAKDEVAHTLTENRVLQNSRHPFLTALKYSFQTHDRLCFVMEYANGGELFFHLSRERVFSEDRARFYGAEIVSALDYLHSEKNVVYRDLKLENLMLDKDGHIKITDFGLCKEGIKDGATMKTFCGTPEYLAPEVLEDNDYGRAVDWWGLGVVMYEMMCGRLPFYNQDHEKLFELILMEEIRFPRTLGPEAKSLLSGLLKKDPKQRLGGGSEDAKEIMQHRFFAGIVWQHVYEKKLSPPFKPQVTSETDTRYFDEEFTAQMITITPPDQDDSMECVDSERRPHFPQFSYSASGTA

SMILES | IC50
Nc1ncnc(N2CCN(C(=O)C(N)Cc3ccccc3)CC2)c1Br (racemic) | 432 nM
NCC1(c2ccc(Cl)c(Cl)c2)CCN(c2cc(N)ncn2)CC1 | 4320 nM
Nc1ncnc(N2CCN(C(=O)C(N)Cc3ccc(Cl)cc3)CC2)c1Br (racemic) | 7.7 nM
CNc1cc(N2CCC(CN)(c3ccc(Cl)c(Cl)c3)CC2)ncn1 | 1830 nM
Nc1ncnc(N2CCN(C(=O)[C@@H](N)Cc3ccccc3)CC2)c1Cl | 1830 nM
Nc1ncnc(N2CCN(C(=O)C(N)Cc3ccc(Cl)cc3)CC2)c1Cl (racemic) | 17 nM
